The first assay concerns BJ. The assay is described as follows: Growth inhibition of human BJ cells after 72 hrs by CellTiter-Glo reagent based assay. The class given is cell-based.
Conditions: not given; call rule not given here
On the technique in general: In ATP-based viability assays light output follows the ATP content of the culture.
What is called EC50 is the midpoint of the concentration-response curve. `CCN(CC)CCCNC(=O)C(C)C1=C(C)/C(=C/c2ccc(SC)cc2)c2ccc(F)cc21` (stereo not drawn): the concentration for a half-maximal effect (EC50) was over 7.57 µM.
In turn, `CCN(CC)CCNC(=O)C(C)C1=C(C)/C(=C/c2ccc(SC)cc2)c2ccc(F)cc21` (stereo not drawn) showed an EC50 of over 7.57 µM.
The same measure, in the same setting: as for `CSc1ccc(/C=C2/C(C)=C(C(C)C(=O)N(C)CCCN(C)C)c3cc(F)ccc32)cc1` (stereo not drawn), the figure is over 7.57 µM; as for `CSc1ccc(/C=C2/C(C)=C(C(C)C(=O)N3CCC[C@H]3CN3CCCC3)c3cc(F)ccc32)cc1` (stereo partly drawn), over 7.57 µM.
`CSc1ccc(/C=C2/C(C)=C(C(C)C(=O)NCCN(C)C)c3cc(F)ccc32)cc1` (stereo not drawn): the EC50 is over 7.57 µM.

A further assay deals with HT-29. The assay is described as follows: Growth inhibition of human HT-29 cells measured after 72 hrs by Celltiter-Glo reagent based assay. The class given is functional. To be noted: HT-29, 72 h.
What is called CC50 is the concentration that lowers cell viability or growth by half. A low value points to greater toxicity to the cells. `CSc1ccc(/C=C2/C(C)=C(C(C)C(=O)N(C)CCN(C)C(=O)[C@@H](N)C(C)C)c3cc(F)ccc32)cc1` (stereo partly drawn) yielded a half-maximal cytotoxic concentration (CC50) of 2.22 µM.
With `CC1=C(C(C)C(=O)N2CCC[C@H]2CN2CCCC2)c2cc(F)ccc2/C1=C\c1ccc([S+](C)[O-])cc1` (stereo partly drawn), the CC50 was determined as 7.82 µM.
Still for that read-out and setting: the result for `CC1=C(C(C)C(=O)N(C)CCN(C)C)c2cc(F)ccc2/C1=C\c1ccc([S+](C)[O-])cc1` (stereo not drawn) reads 11.8 µM; that for `CCN(CC)CCCNC(=O)C(C)C1=C(C)/C(=C/c2ccc(SC)cc2)c2ccc(F)cc21` (stereo not drawn), 2.17 µM; that for `CCN(CC)CCNC(=O)C(C)C1=C(C)/C(=C/c2ccc(SC)cc2)c2ccc(F)cc21` (stereo not drawn), 2.03 µM.
On to `CSc1ccc(/C=C2/C(C)=C(C(C)C(=O)N(C)CCCN(C)C)c3cc(F)ccc32)cc1` (stereo not drawn), for which the CC50 came out at 2.12 µM.
On the same count and under the same terms, the result for `CSc1ccc(/C=C2/C(C)=C(C(C)C(=O)N3CCC[C@H]3CN3CCCC3)c3cc(F)ccc32)cc1` (stereo partly drawn) reads 0.84 µM; that for `CSc1ccc(/C=C2/C(C)=C(C(C)C(=O)NCCN(C)C)c3cc(F)ccc32)cc1` (stereo not drawn), 1.8 µM.

The subject of a further assay is Raji. Nature of the assay: Growth inhibition of human Raji cells measured after 72 hrs by Celltiter-Glo reagent based assay. The class given is functional, cell-based. To be noted: raji. The method in brief:
(§1)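 Cell line sources: Raji is a Burkitt's lymphoma line (FAB L3); Jurkat E6-1 is an acute T-cell leukemia line; REH is a patient-derived precursor B-cell ALL line expressing only wild-type MLL and wild-type AF4; 697 was established from bone marrow of children with relapsed ALL; CPC300 derives from a mouse model of choroid plexus carcinoma.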
Consider `CCN(CC)CCCNC(=O)C(C)C1=C(C)/C(=C/c2ccc(SC)cc2)c2ccc(F)cc21` (stereo not drawn), for which the 50% effective concentration (EC50) entry is reported as “Not Active”.
With `CCN(CC)CCNC(=O)C(C)C1=C(C)/C(=C/c2ccc(SC)cc2)c2ccc(F)cc21` (stereo not drawn), the EC50 result is listed as “Not Active”.
For `CSc1ccc(/C=C2/C(C)=C(C(C)C(=O)N(C)CCCN(C)C)c3cc(F)ccc32)cc1` (stereo not drawn), the 50% effective concentration (EC50) entry was “Not Active”.
Same read-out and setting: as for `CSc1ccc(/C=C2/C(C)=C(C(C)C(=O)NCCN(C)C)c3cc(F)ccc32)cc1` (stereo not drawn), the entry is “Not Active”.

Tested on in a further assay: not listed separately
The assay is described as follows: Growth inhibition of mouse CPC300 cells measured after 72 hrs by Celltiter-Glo reagent based assay. The class given is functional.
Conditions: not given
The procedure, abridged:
as §1
As to `CCN(CC)CCCNC(=O)C(C)C1=C(C)/C(=C/c2ccc(SC)cc2)c2ccc(F)cc21` (stereo not drawn), the EC50 entry is reported as “Not Active”.
As to `CCN(CC)CCNC(=O)C(C)C1=C(C)/C(=C/c2ccc(SC)cc2)c2ccc(F)cc21` (stereo not drawn), the concentration giving a half-maximal response (EC50) result is “Not Active”.
As to `CSc1ccc(/C=C2/C(C)=C(C(C)C(=O)N(C)CCCN(C)C)c3cc(F)ccc32)cc1` (stereo not drawn), the EC50 entry was “Not Active”.
As for `CSc1ccc(/C=C2/C(C)=C(C(C)C(=O)N3CCC[C@H]3CN3CCCC3)c3cc(F)ccc32)cc1` (stereo partly drawn), the EC50 result is given as “Not Active”.
Consider `CSc1ccc(/C=C2/C(C)=C(C(C)C(=O)NCCN(C)C)c3cc(F)ccc32)cc1` (stereo not drawn), for which the EC50 entry is on record as “Not Active”.

Another assay deals with REH. Nature of the assay: Growth inhibition of human REH cells measured after 72 hrs by CellTiter-Glo reagent based assay. The note with it: Homo sapiens, REH, 72 h; read-out: EC50. The class given is functional, cell-based. The method in brief: as §1
Regarding `CCN(CC)CCNC(=O)C(C)C1=C(C)/C(=C/c2ccc(SC)cc2)c2ccc(F)cc21` (stereo not drawn), the EC50 came to 14 µM.
`CSc1ccc(/C=C2/C(C)=C(C(C)C(=O)N(C)CCCN(C)C)c3cc(F)ccc32)cc1` (stereo not drawn): the EC50 came out at 38 µM.
The same measure, in the same setting: the result for `CSc1ccc(/C=C2/C(C)=C(C(C)C(=O)N3CCC[C@H]3CN3CCCC3)c3cc(F)ccc32)cc1` (stereo partly drawn) reads 11 µM.

Staying with this assay, now noted: reh.
As to `CCN(CC)CCCNC(=O)C(C)C1=C(C)/C(=C/c2ccc(SC)cc2)c2ccc(F)cc21` (stereo not drawn), the EC50 entry was “Not Active”.
Same read-out and setting: as for `CSc1ccc(/C=C2/C(C)=C(C(C)C(=O)NCCN(C)C)c3cc(F)ccc32)cc1` (stereo not drawn), the entry is “Not Active”.

In the next assay the test system is Jurkat E6.1. Nature of the assay: Growth inhibition of human Jurkat E6-1 cells measured after 72 hrs by Celltiter-Glo reagent based assay. The class given is functional, cell-based. To be noted: jurkat e6.1. The method in brief: as §1
Regarding `CCN(CC)CCCNC(=O)C(C)C1=C(C)/C(=C/c2ccc(SC)cc2)c2ccc(F)cc21` (stereo not drawn), the concentration for a half-maximal effect (EC50) result was “Not Active”.
Regarding `CCN(CC)CCNC(=O)C(C)C1=C(C)/C(=C/c2ccc(SC)cc2)c2ccc(F)cc21` (stereo not drawn), the EC50 entry is “Not Active”.
On the same count and under the same terms, as for `CSc1ccc(/C=C2/C(C)=C(C(C)C(=O)N(C)CCCN(C)C)c3cc(F)ccc32)cc1` (stereo not drawn), the entry is “Not Active”; as for `CSc1ccc(/C=C2/C(C)=C(C(C)C(=O)N3CCC[C@H]3CN3CCCC3)c3cc(F)ccc32)cc1` (stereo partly drawn), “Not Active”; as for `CSc1ccc(/C=C2/C(C)=C(C(C)C(=O)NCCN(C)C)c3cc(F)ccc32)cc1` (stereo not drawn), “Not Active”.

The subject of another assay is 697. Nature of the assay: Growth inhibition of human 697 cells after 72 hrs by CellTiter-Glo reagent based assay. The note with it: 697. The class given is functional, cell-based. The procedure, abridged: as §1
With `CCN(CC)CCCNC(=O)C(C)C1=C(C)/C(=C/c2ccc(SC)cc2)c2ccc(F)cc21` (stereo not drawn), the EC50 entry is given as “Not Active”.
On the same count and under the same terms, the result for `CCN(CC)CCNC(=O)C(C)C1=C(C)/C(=C/c2ccc(SC)cc2)c2ccc(F)cc21` (stereo not drawn) reads “Not Active”.
As for `CSc1ccc(/C=C2/C(C)=C(C(C)C(=O)N(C)CCCN(C)C)c3cc(F)ccc32)cc1` (stereo not drawn), the EC50 result is reported as “Not Active”.
For `CSc1ccc(/C=C2/C(C)=C(C(C)C(=O)N3CCC[C@H]3CN3CCCC3)c3cc(F)ccc32)cc1` (stereo partly drawn), the EC50 result is on record as “Not Active”.
Still for that read-out and setting: the result for `CSc1ccc(/C=C2/C(C)=C(C(C)C(=O)NCCN(C)C)c3cc(F)ccc32)cc1` (stereo not drawn) reads “Not Active”.

In a further assay the test system is MDA-MB-231. Nature of the assay: Growth inhibition of human MDA-MB-231 cells measured after 96 hrs by Celltiter-Glo reagent based assay. The class given is functional. To be noted: MDA-MB-231, 96 h.
Compound `CSc1ccc(/C=C2/C(C)=C(C(C)C(=O)N(C)CCN(C)C(=O)[C@@H](N)C(C)C)c3cc(F)ccc32)cc1` (stereo partly drawn) returned a CC50 of 3.86 µM.
The compound `CC1=C(C(C)C(=O)N2CCC[C@H]2CN2CCCC2)c2cc(F)ccc2/C1=C\c1ccc([S+](C)[O-])cc1` (stereo partly drawn) gave a cytotoxic concentration (CC50) of 32 µM.
Still for that read-out and setting: as for `CC1=C(C(C)C(=O)N(C)CCN(C)C)c2cc(F)ccc2/C1=C\c1ccc([S+](C)[O-])cc1` (stereo not drawn), the figure is over 50 µM; as for `CCN(CC)CCCNC(=O)C(C)C1=C(C)/C(=C/c2ccc(SC)cc2)c2ccc(F)cc21` (stereo not drawn), 4.23 µM; as for `CCN(CC)CCNC(=O)C(C)C1=C(C)/C(=C/c2ccc(SC)cc2)c2ccc(F)cc21` (stereo not drawn), 5.38 µM.
`CSc1ccc(/C=C2/C(C)=C(C(C)C(=O)N(C)CCCN(C)C)c3cc(F)ccc32)cc1` (stereo not drawn) showed a 50% cytotoxic concentration (CC50) of 4.11 µM.
`CSc1ccc(/C=C2/C(C)=C(C(C)C(=O)N3CCC[C@H]3CN3CCCC3)c3cc(F)ccc32)cc1` (stereo partly drawn) came in with a CC50 of 3.57 µM.
In turn, `CSc1ccc(/C=C2/C(C)=C(C(C)C(=O)NCCN(C)C)c3cc(F)ccc32)cc1` (stereo not drawn) returned a CC50 of 3.88 µM.

The next assay deals with PC-3. The assay is described as follows: Growth inhibition of human PC3 cells measured after 72 hrs by Celltiter-Glo reagent based assay. To be noted: PC-3, 72 h. The class given is functional.
For the compound `CSc1ccc(/C=C2/C(C)=C(C(C)C(=O)N(C)CCN(C)C(=O)[C@@H](N)C(C)C)c3cc(F)ccc32)cc1` (stereo partly drawn), the CC50 turned out to be 4.83 µM.
The same measure, in the same setting: the result for `CC1=C(C(C)C(=O)N2CCC[C@H]2CN2CCCC2)c2cc(F)ccc2/C1=C\c1ccc([S+](C)[O-])cc1` (stereo partly drawn) reads 24.4 µM.
`CC1=C(C(C)C(=O)N(C)CCN(C)C)c2cc(F)ccc2/C1=C\c1ccc([S+](C)[O-])cc1` (stereo not drawn) returned a CC50 of 44.6 µM.
Still for that read-out and setting: the result for `CCN(CC)CCCNC(=O)C(C)C1=C(C)/C(=C/c2ccc(SC)cc2)c2ccc(F)cc21` (stereo not drawn) reads 6.13 µM; that for `CCN(CC)CCNC(=O)C(C)C1=C(C)/C(=C/c2ccc(SC)cc2)c2ccc(F)cc21` (stereo not drawn), 6.21 µM; that for `CSc1ccc(/C=C2/C(C)=C(C(C)C(=O)N(C)CCCN(C)C)c3cc(F)ccc32)cc1` (stereo not drawn), 5.5 µM.
On the same count and under the same terms, the result for `CSc1ccc(/C=C2/C(C)=C(C(C)C(=O)N3CCC[C@H]3CN3CCCC3)c3cc(F)ccc32)cc1` (stereo partly drawn) reads 3.93 µM; that for `CSc1ccc(/C=C2/C(C)=C(C(C)C(=O)NCCN(C)C)c3cc(F)ccc32)cc1` (stereo not drawn), 5.07 µM.

Tested on in the next assay: not listed separately
Nature of the assay: Growth inhibition of human NALM16 cells measured after 72 hrs by Celltiter-Glo reagent based assay. The class given is functional.
Conditions: not given
In the case of `CCN(CC)CCCNC(=O)C(C)C1=C(C)/C(=C/c2ccc(SC)cc2)c2ccc(F)cc21` (stereo not drawn), the half-maximal effective concentration (EC50) entry is on record as “Not Active”.
As to `CCN(CC)CCNC(=O)C(C)C1=C(C)/C(=C/c2ccc(SC)cc2)c2ccc(F)cc21` (stereo not drawn), the EC50 entry is “Not Active”.
For `CSc1ccc(/C=C2/C(C)=C(C(C)C(=O)N(C)CCCN(C)C)c3cc(F)ccc32)cc1` (stereo not drawn), the EC50 entry is “Not Active”.
Still for that read-out and setting: as for `CSc1ccc(/C=C2/C(C)=C(C(C)C(=O)N3CCC[C@H]3CN3CCCC3)c3cc(F)ccc32)cc1` (stereo partly drawn), the entry is “Not Active”.

Still in this assay, the particulars now being: Homo sapiens, NALM16, 72 h; read-out: EC50.
Turning to `CSc1ccc(/C=C2/C(C)=C(C(C)C(=O)NCCN(C)C)c3cc(F)ccc32)cc1` (stereo not drawn), the EC50 is 76 µM.
